Square brackets hold non-standard residues; d marks the D form. Ends that are not written are not given here. * marks the point of attachment. Biotin = O=C1N[C@H]2[C@H](CS[C@H]2CCCCC(=O)*)N1; pS = N[C@@H](COP(=O)(O)O)C(=O)O
Experiments:
[1] = target: biotinylated STARD3 FFAT peptide (residues 200-216), pS209 (human); experiment: SPR
[2] = target: biotinylated STARD3 FFAT peptide (residues 200-216), pS209 + pS213 (human); experiment: SPR
[3] = target: T1, recombinant MSP domain of MOSPD2 K363L (human, UniProt Q8NHP6 282-490, K363L); experiment: pull-down
T1 sequence (looked up): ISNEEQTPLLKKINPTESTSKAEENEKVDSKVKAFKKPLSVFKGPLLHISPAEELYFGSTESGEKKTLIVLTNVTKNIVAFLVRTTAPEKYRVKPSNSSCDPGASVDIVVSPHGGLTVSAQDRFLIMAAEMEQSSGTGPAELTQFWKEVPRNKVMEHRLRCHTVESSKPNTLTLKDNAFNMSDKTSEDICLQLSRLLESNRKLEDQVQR

[4] = target: recombinant MSP domain of VAP-B (1-210), C-terminal His6 (human, UniProt O95292 1-210); experiment: pull-down
[5] = target: T2, recombinant MSP domain of VAP-A (8-212), C-terminal His6 (human, UniProt Q9P0L0 8-212); experiment: pull-down
T2 sequence (looked up): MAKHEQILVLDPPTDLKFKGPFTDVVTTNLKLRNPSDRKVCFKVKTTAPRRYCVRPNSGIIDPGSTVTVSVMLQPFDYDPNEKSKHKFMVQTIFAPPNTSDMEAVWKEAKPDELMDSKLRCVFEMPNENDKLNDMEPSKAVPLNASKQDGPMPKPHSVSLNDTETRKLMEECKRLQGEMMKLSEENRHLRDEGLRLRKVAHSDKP

[6] = target: T3, recombinant MSP domain of MOSPD2 (282-490), C-terminal His6 (human, UniProt Q8NHP6 282-490); experiment: pull-down
T3 sequence (looked up): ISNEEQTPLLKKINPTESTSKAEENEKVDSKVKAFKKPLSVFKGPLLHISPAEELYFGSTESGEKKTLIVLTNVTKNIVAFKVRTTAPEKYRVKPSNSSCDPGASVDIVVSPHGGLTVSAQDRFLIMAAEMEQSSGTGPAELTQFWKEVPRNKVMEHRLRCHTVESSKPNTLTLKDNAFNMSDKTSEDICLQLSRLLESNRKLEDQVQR

[7] = target: recombinant MSP domain of VAP-B K43L (human, UniProt O95292 1-210, K43L); experiment: pull-down
[8] = target: T4, recombinant MSP domain of VAP-A K50L (human, UniProt Q9P0L0 8-212, K50L); experiment: pull-down
T4 sequence (looked up): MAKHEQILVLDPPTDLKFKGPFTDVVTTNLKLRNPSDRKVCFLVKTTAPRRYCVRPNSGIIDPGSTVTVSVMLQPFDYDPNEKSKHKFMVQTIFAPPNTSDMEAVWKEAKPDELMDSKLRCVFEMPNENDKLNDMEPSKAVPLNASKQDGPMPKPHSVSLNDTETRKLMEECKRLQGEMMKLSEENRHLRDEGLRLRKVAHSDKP

[9] = target: T2, recombinant MSP domain of VAP-A …; experiment: crystal structure
[10] = target: T5, recombinant MSP domain of MOSPD2 (315-445) (human, UniProt Q8NHP6 315-445); experiment: crystal structure
T5 sequence (looked up): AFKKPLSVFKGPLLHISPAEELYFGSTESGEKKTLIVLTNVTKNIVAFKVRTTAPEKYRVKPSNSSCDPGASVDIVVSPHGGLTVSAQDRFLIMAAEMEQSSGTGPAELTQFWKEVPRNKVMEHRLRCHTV

[11] = DHE transport assay between liposomes; format: biochemical; settings: per cSTD3; absence of functional VAP; 37°C; n = 4
Outline: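 LA liposomes (DOPC, 3 mol% MPB-PE; 62.5 µM total lipids final) were preincubated 5 min with 475 nM cSTD3 or pS209 cSTD3 in TN3 buffer (50 mM Tris-HCl pH 8, 75 mM NaCl) at 37°C with stirring. Read-out was DNS-PE emission at 525 nm with excitation at 310 nm. Transport was expressed as mol% DHE = 10×(F−F0)/(Fmax−F0), with F0 set by 10 mM methyl-β-cyclodextrin.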

Sequence of recombinant MSP domain of VAP-B (1-210), C-terminal His6 (O95292 1-210): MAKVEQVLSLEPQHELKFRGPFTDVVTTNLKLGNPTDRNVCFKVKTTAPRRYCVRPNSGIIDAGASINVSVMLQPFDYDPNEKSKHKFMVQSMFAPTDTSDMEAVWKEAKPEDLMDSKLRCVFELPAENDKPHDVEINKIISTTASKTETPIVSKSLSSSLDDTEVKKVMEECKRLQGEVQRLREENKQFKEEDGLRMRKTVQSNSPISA
Sequence of recombinant MSP domain of VAP-B K43L (O95292 1-210 K43L): as the sequence (O95292 1-210) above, with K43L counted along it

Molecule: recombinant MSP domain of VAP-B (1-210), C-terminal His6 (from UniProt O95292 1-210) (domain or fragment)
- Kd [1]: 7.1 µM

Molecule: recombinant MSP domain of MOSPD2 (282-490), C-terminal His6 (from UniProt Q8NHP6 282-490) (domain or fragment)
- Kd [1]: 1.1 µM
- Kd [2]: 0.35 µM

Molecule: recombinant MSP domain of VAP-A (8-212), C-terminal His6 (from UniProt Q9P0L0 8-212) (domain or fragment)
- Kd [1]: 5.6 µM

Molecule: Biotin-GAMRSILSEDEFYDALSDSES [biotinylated ORP1 FFAT peptide (residues 469-485)]
- binding result [3]: binds
- binding result [4]: binds
- binding result [5]: binds
- binding result [6]: binds
- binding result [7]: binds
- binding result [8]: binds

Molecule: GAL[pS]EGQFY[pS]PPE[pS]FAG [phosphorylated FFAT peptide of STARD3 used for crystallisation with VAP-A (GALpSEGQFYpSPPEpSFAG)]
- binding result [9]: binds

Molecule: Biotin-GAMRGALSEGQFY[pS]PPE[pS]FAG [biotinylated STARD3 FFAT peptide (residues 200-216), pS209 + pS213]
- binding result [3]: binds

Molecule: CLFSGAL[pS]EGQFY[pS]PPE[pS]FAG
- binding result [10]: binds

B1: cSTD3 (protein)
chain: CLFSGALSEGQFYSPPESFAGSDNESDEEVAGKKSFSAQEREYIRQGKEATAVVDQILAQEENWKFEKNNEYGDTVYTIEVPFHGKTFILKTFLPCPAELVYQEVILQPERMVLWNKTVTACQILQRVEDNTLISYDVSAGAAGGVVSPRDFVNVRRIERRRDRYLSSGIATSHSAKPPTHKYVRGENGPGGFIVLKSASNPRVCTFVWILNTDLKGRLPRYLIHQSLAATMFEFAFHLRQRISELGARA
modifications: left off: GST, N-terminal, cleaved
- Initial DHE transport rate [11]: 10.45 DHE molecules/min
